Only some compounds are listed: those with a hit (about 2.3% of all), similar ones and a draw of the others.
COUP-TFII inh: inhibitors of human COUP-TFII (NR2F2); P24468; HEK293T NGFI-A luciferase reporter, luminescence; inhibition, % at 8.6 µM; 370,000 compounds, 0.7% hits; AID 686940;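 active = inhibition above a per-plate cutoff, mean inhibition of test wells between control levels plus 3 SD, cut at about 38% in these data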;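 note: cells cotransfected with COUP-TFII expression vector driving the NGFI-A reporter; 0% = median of COUP-TF2 test wells and 100% = reporter-only cells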
CHT PAM: human CHT allosteric activation. CHT-expressing cells, membrane potential dye, choline EC20; stronger effect = higher value; LV-AA mutant CHT in HEK293 cells. 310,000 compounds, 0.49% hits. B-score at 10 µM. Q9GZV3. AID 488977;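 active = initial fluorescence not abnormally high and integrated response B-score, plate-corrected, over 3 SD above library mean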
NR2E3 ag-1: human photoreceptor-specific nuclear receptor agonism; Q9Y5X4; CHO-S Gal4-NCOR/VP16-NR2E3 two-hybrid, luciferase; inhibition of corepressor binding, % at 3.98 µM; 360,000 compounds, 0.35% hits; AID 602229;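 active = inhibition above the mean of all tested compounds plus 3 SD, cut at about 70% in these data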;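 note: 0% = DMSO with NR2E3 transfected cells and 100% = cells lacking NR2E3 construct; higher means lower luciferase signal from less NR2E3 corepressor binding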
Target sequence (Q9Y5X4 whole entry, looked up, the tested form may be a part): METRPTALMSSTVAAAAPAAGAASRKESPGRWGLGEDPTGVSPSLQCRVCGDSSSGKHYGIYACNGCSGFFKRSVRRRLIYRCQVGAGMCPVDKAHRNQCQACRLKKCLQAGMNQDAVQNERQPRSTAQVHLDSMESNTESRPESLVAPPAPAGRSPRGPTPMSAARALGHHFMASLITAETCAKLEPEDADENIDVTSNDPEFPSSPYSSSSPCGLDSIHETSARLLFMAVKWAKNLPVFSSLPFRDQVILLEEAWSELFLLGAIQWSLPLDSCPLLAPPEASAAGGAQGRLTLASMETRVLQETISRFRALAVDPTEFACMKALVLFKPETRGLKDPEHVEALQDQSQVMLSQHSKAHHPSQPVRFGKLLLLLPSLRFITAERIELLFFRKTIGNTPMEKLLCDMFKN
GalR3 antagonist: human GalR3 antagonism. O60755. HEK293 GalR3-CNG cAMP membrane potential fluorescence; galR3 body fused to GalR1 C-terminus. inhibition, % at 3 µM. 360,000 compounds, 0.44% hits. AID 651719;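 active = inhibition above the screen-wide average plus 3 SD, cut at about 13% in these data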;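 note: forskolin and galanin both at EC90 stimulate the cells; cAMP rise reported by CNG channel membrane potential dye signal; 0% = forskolin plus galanin with DMSO and 100% = forskolin alone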
Target sequence (O60755 1-299 limits assumed): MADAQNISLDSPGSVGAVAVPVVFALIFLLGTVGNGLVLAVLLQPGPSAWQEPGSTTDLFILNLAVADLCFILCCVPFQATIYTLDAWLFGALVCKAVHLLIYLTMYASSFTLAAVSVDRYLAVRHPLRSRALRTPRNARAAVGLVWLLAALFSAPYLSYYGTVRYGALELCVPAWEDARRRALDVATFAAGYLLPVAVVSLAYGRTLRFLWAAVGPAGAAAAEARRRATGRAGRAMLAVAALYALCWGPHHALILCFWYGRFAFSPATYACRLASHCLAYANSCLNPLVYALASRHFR
CHT block: inhibitors of human choline transporter CHT; CHT-expressing cells, membrane potential dye, choline response; stronger effect = lower value; B-score at 10 µM; AID 488975; 310,000 compounds, 0.86% hits; Q9GZV3;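 active = B-score over 3 SD under the library average, and starting fluorescence ratio not unusually high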;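 note: choline stimulus applied at its EC90 after an EC20 pre-addition; B-score computed on integrated fluorescence ratio after choline addition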
NR2E3 ag-2: NR2E3 (human) agonism; 320,000 compounds, 0.12% hits; inhibition of corepressor binding, % at 4.78 µM; GST-NR2E3/biotin-RetCOR TR-FRET, 1536-well;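 active = percent inhibition above the cutoff of mean plus 3 SD of all tested compounds, set per screening campaign, cut at about 20% in these data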;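 note: 0% = DMSO wells and 100% = biotin wells as full block of FRET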
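System: GST-NR2E3 and biotin-RetCOR proteins; probe or stimulus: 7 nM biotin-RetCOR; doses: compound at 4.8 µM, single dose; schedule: Compound–protein incubation for 5 h at 4 °C; detection: time-resolved FRET; read-out: percent inhibition; controls: biotin wells as high control, 0.6% DMSO wells as low control; format: 1536-well plates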
CHT inh conf: human CHT inhibition, confirmatory screen | shares compounds with CHT block | CHT-expressing cells, choline membrane potential dye; LV-to-AA substituted CHT, HEK293 cells | CHT activity remaining % of control (stronger effect = lower value), % at 10 µM | 2,400 compounds, 70% hits | AID 493221;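 active = choline transporter activity left, mean of duplicates at 10 µM, below buffer-only control mean minus 3 SD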;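 note: depolarization triggered by choline at its EC90 following an EC20 pre-addition; 0% = hemicholinium-3 full block and 100% = buffer-only control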
HEK293 CHT ctr: counter-screen for CHT inhibitors: effect in parental HEK293 cells; shares compounds with CHT block; membrane potential dye, choline response; active = decrease or increase beyond buffer ±3SD; membrane potential ratio readout (active if shifted either direction beyond buffer ±3SD; no single direction) at 10 µM; 2,400 compounds, 4% hits; AID 493222;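 note: parental cells lack the transporter so any hit is non-specific; ratio is peak minus trough fluorescence over baseline after EC90 choline challenge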
* = called active by the depositor; i = inactive; / = not tested or not shown; ! = not confirmed by another sample.

SMILES | COUP-TFII inh | CHT PAM | NR2E3 ag-1 | GalR3 antagonist | CHT block | NR2E3 ag-2 | CHT inh conf | HEK293 CHT ctr
c1ccc(-c2c[n+]3c(n2-c2ccccc2)CCC3)cc1 | 9 | i | 10 | -4 | i | 0 | / | /
CCCCCn1c(CCNC(=O)CCC)nc2ccccc21 | 7 | i | -10 | / | -6.2* | -1 | 60%* | i
Cc1ccc(C)c(S(=O)(=O)Nc2ccc(C(=O)NCC(c3ccco3)N3CCCCC3)cc2)c1 (stereo not given) | 12 | i | -17 | -4 | i | 1 | / | /
COc1ccc(C(=O)C[n+]2cccc(C)c2)cc1 | 5 | i | -13 | -1 | -8.5* | 2 | 6.4%* | i
COc1ccc(-c2cc(-c3nnc(SCC(=O)Nc4nccs4)n3N)[nH]n2)cc1 | -26 | / | / | / | / | / | / | /
CCOC(=O)c1cc(C(C)=O)c(=O)[nH]c1C | 8 | i | -2 | 1 | i | 3 | / | /
CCC[C@H]1[C@@H](OC(=O)NCc2ccc(C)o2)CC[C@@]23CCCN2C(=O)CCC[C@@H]13 | 3 | / | / | / | / | / | / | /
OC[C@H]1O[C@@H](n2cnc3c(NCc4ccco4)ncnc32)[C@H](O)[C@@H]1O | -2 | / | 4 | -6 | / | / | / | /
Cc1nn(-c2ccccc2)c(C)c1C(=O)OCC(=O)NC(=O)NC1CCCC1 | 2 | i | -5 | -4 | -11* | 0 | 60%* | i
O=C(C[n+]1cc(Br)cc2ccccc21)c1ccccc1 | 9 | i | -25 | -6 | -6.4* | 3 | 56%* | 2.4*
COC(=O)C1=C(C(=O)OC)[C@]2([C@@H]3CCCCN[C@@H](Cc4ccccc4)C(=O)N3Cc3ccccc3)C=C[C@H]1O2 | 19 | / | 16 | -10 | / | / | / | /
Cc1ccc(NC(=O)c2ccc(Cn3cc([N+](=O)[O-])cn3)cc2)c(C)c1 | -23 | i | -1 | -2 | -5.2* | 1 | 42%* | i
CCOc1nc(-c2ccccc2)ncc1Oc1ccccc1 | 4 | i | 4 | -4 | -5* | 4 | i | i
COc1ccc(OC)c(Cc2nnc(CCC(=O)N3CCCCC3)o2)c1 | -32 | i | -32 | 0 | i | -2 | / | /
CCC(=O)Nc1nc(-c2ccc3c(c2)CC(C)N3S(C)(=O)=O)cs1 (stereo not given) | 0 | i | -49 | -7 | i | 2 | / | /
O=C(CNC(=O)c1cccs1)OCC(=O)c1ccc([N+](=O)[O-])cc1 | -5 | i | -7 | -3 | -5.1* | 1 | i | i
c1ccc(-c2c[nH]c3ccc(OCCN4CCOCC4)c(-c4ccccc4)c23)cc1 | -4 | / | / | / | / | / | / | /
Cc1ccc2nc3c(cc(C(=O)NC4CCCCC4)c(=N)n3C3CCCCC3)c(=O)n2c1 | 1 | i | -4 | 1 | i | 6 | / | /
COC(=O)c1nc2ccc(N3CCOCC3)cc2c(C)c1C(=O)OC | -11 | i | -88 | 4 | -5.7* | 5 | i | i
CCCCNS(=O)(=O)c1ccc(NC(=O)Cc2ccccc2[N+](=O)[O-])cc1 | -2 | i | -18 | -7 | -6* | 3 | 43%* | i
Cc1nn2c(N3CCN(CCO)CC3)c3c(nc2c1-c1ccccc1)CCCC3 | -18 | i | 4 | -7 | -9* | -3 | 31%* | i
CCOC(=O)c1ccc(NC(=O)Nc2ccc(Cl)cn2)cc1 | -7 | i | -6 | -3 | i | 2 | / | /
CCN(Cc1ccccc1)S(=O)(=O)c1cc(C(=O)NCC2CCCCC2)ccc1OC | 15 | i | 19 | 2 | i | -3 | / | /
OCCCNc1cc(-c2ccccc2)nc2cc(-c3ccc(F)cc3)nn12 | 5 | i | -16 | -12 | i | 4 | / | /
Cn1c(-c2ccccc2)cnc1SCc1nc2ccccc2c(=O)[nH]1 | -34 | i | -133 | -4 | -5.3* | -1 | 60%* | i
SMILES | COUP-TFII inh | CHT PAM | NR2E3 ag-1 | GalR3 antagonist | CHT block | NR2E3 ag-2 | CHT inh conf | HEK293 CHT ctr
CCCCCCn1c(=O)c(F)cn(Cc2ccc(OC)c([N+](=O)[O-])c2)c1=O | -7 | i | 5 | -4 | -6.7* | 1 | i | i
CCCCCn1c(=O)c(F)cn(Cc2ccc(OC)c([N+](=O)[O-])c2)c1=O | 9 | i | 4 | -2 | -7.6* | -1 | 54%* | i
COc1ccc(CNC(=S)NC2CCCC2)cc1 | -6 | i | -1 | -3 | -15* | 1 | i | i
O=C(O)CNS(=O)(=O)c1ccc2c(c1)C(=O)c1cc(S(=O)(=O)NCC(=O)O)ccc1-2 | 1 | i | -7 | -6 | i | / | / | /
O=C(CSc1nnc(Cn2nnc3ccccc32)o1)Nc1cccc(Cl)c1 | -2 | i | -6 | -8 | i | -1 | / | /
COc1ccc(C(=O)N2CCCCCC2)cc1OC1CCN(C(C)C)CC1 | -30 | i | 9 | -1 | -5* | 3 | 45%* | i
CN(c1ccc(O)cc1)c1nc(-c2cccs2)cs1 | -57 | i | -98 | -6 | -5.1* | -1 | 70%* | i
O=C(NNC(=O)c1cccc(S(=O)(=O)N2CCN(c3ccccc3)CC2)c1)c1ccc(Cl)cc1 | -10 | i | 7 | -13 | -5.4* | -4 | i | i
Cc1ccc(NC(=O)CNC(=O)c2cccc(Cl)c2)nc1 | -40 | i | 38 | 4 | -6.2* | 1 | 26%* | i
COC(=O)c1ccc(C(=O)N2CCCC(Nc3ccc(C(C)C)cc3)C2)nc1 (stereo not given) | 2 | i | -12 | -7 | -5.2* | -2 | 58%* | i
O=C(Nc1ccccc1C(=O)NCCCN1CCOCC1)c1ccc(F)cc1 | -3 | i | -7 | -1 | -7.9* | -4 | 38%* | i
CCOc1cc(/C=C/c2cc(C(F)(F)F)[nH]c(=O)n2)ccc1O | -18 | i | 16 | -1 | i | 2 | / | /
COc1ccccc1C(=O)NNC(=S)NC(=O)c1sc2ccccc2c1Cl | 6 | i | -24 | 1 | -6.6* | 1 | 57%* | i
Cc1ccccc1/C=C/C(=O)NCC(=O)N1CCC(N(C)C2CCCCC2C)CC1 (stereo not given) | 9 | i | 3 | -6 | -13* | 3 | 21%* | i
Cc1nn(CC2CC2)c(=O)n1-c1cccc(Cl)c1 | -17 | i | 9 | -8 | -5.8* | 3 | i | i
O=c1c2ccccc2nc(/C=C/c2cccnc2)n1Cc1ccccc1 | 9 | / | -23 | -2 | / | / | / | /

Source: PubChem BioAssay (several laboratories)
